According to ChEMBL document CHEMBL4330057, “Second generation of diazachrysenes: Protection of Ebola virus infected mice and mechanism of action” (Eur J Med Chem, 2019):
Activity calls are given as the source filed them. The rule behind the calls is not given here.

Columns and labels:
[1] = system: Ebolavirus; assay: Antiviral activity against Ebolavirus H. sapiens-wt/1995/Kikwit-9510621 infected in human HeLa cells assessed as inhibition of viral infection pretreated for 2 hrs followed by viral infection and measured after 48 hrs by EboV GP immunostaining based high content imaging analysis; format: functional, organism-based; conditions: Orthoebolavirus, H. sapiens-wt/1995/Kikwit-9510621, HeLa; for EC50: read-out: EC50
[2] = Cytotoxicity against human HeLa cells after 2 hrs by high content imaging analysis; format: cell-based
[3] = Selectivity index, ratio of CC50 for human HeLa cells to EC50 for Ebolavirus H. sapiens-wt/1995/Kikwit-9510621 infected in human HeLa cells; format: toxicity, cell-based; conditions: read-out: Ratio CC50/EC50
[4] = system: Ebolavirus; assay: Antiviral activity against Ebolavirus; format: functional, organism-based; conditions: Orthoebolavirus
[5] = system: Ebolavirus; assay: Antiviral activity against Ebolavirus infected in mouse assessed as protection against viral infection at 300 mg/kg/day relative to control; format: functional
[6] = Apparent permeability from apical to basolateral side in MDCK cells; format: ADME, cell-based, Canis lupus familiaris; conditions: dog
Method in brief: (§1)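 Apparent permeability measured in MDCK cell monolayers, apical→basolateral and basolateral→apical directions, three biological replicates.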

[7] = Apparent permeability from basolateral to apical side in MDCK cells; format: ADME, cell-based, Canis lupus familiaris; conditions: dog; method in brief: as §1
[8] = system: Ebolavirus; assay: Antiviral activity against Ebolavirus infected in mouse assessed as protection against viral infection at 24 mg/kg/day relative to control; format: functional
[9] = system: HeLa; assay: Induction of lysosomotropism in human HeLa cells infected with Ebolavirus assessed as increase in fluorescence intensity of acid compartments at 0.01 uM for 1 hr by Lysosensor DND189 staining based assay; format: functional, cell-based
Method in brief: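 HeLa cells were pretreated 1 h with compound (Bafilomycin A1 at 0.01 μM as acidification control), then stained with LysoSensor DND 189 for 10 min and washed. Live imaging at Ex/Em 443/505 nm. Fluorescence intensity per area was quantified by image analysis. Eight wells per point, about 3000 cells/well, mean ± SD, three independent experiments.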

[10] = system: HeLa; assay: Induction of lysosomotropism in human HeLa cells infected with Ebolavirus assessed as expansion of acid compartments at 0.01 uM for 2 hrs by acridine orange staining based assay; format: functional, cell-based
Method in brief: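 HeLa cells pretreated 2 h, then acridine orange for 30 min, washed and imaged. Total intensity and average area of acridine orange fluorescence quantified by high-content imaging. Mean ± SD of 8 wells, about 3000 cells each, three independent experiments.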

[11] = target: Cathepsin B (Homo sapiens) (UniProt P07858); assay: Inhibition of cathepsin B activity in human HeLa cells at 0.01 uM after 12 hrs by magic red substrate based fluorescence assay; format: cell-based
Method in brief: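 HeLa cells were exposed to compound for 12 h, then given the Magic Red cathepsin B peptide reporter, washed, and imaged at Ex/Em 590/630. Total intensity and average area of red fluorescence were scored by high-content analysis. Eight wells per point, about 3000 cells/well, mean ± SD, three independent experiments.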

[12] = system: Ebolavirus; assay: Antiviral activity against Ebolavirus infected in mouse assessed as protection against viral infection at 30 mg/kg/day relative to control; format: functional
[13] = system: Ebolavirus; assay: Antiviral activity against Ebolavirus infected in mouse assessed as protection against viral infection at 20 mg/kg/day relative to control; format: functional
[14] = Stability in plasma (unknown origin) after 1 hr at 37 degC; format: ADME, cell-free; conditions: read-out: Stability
Method in brief: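 Compound was incubated in plasma for 1 h at 37 °C, and the percent remaining was reported.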

[15] = Solubility of the compound in pH 7.4 buffer by laser nephelometric method; format: physicochemical
Method in brief: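 Solubility at pH 7.4 was measured by laser nephelometry (light scattering), in triplicate.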

[16] = target: T1, Cytochrome P450 3A4 (Homo sapiens, UniProt P08684); assay: Inhibition of CYP3A4 (unknown origin) using 7-benzyloxyquinoline as substrate; format: ADME
Method in brief: (§2)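 CYP IC50 was taken from the net fluorescent signal after incubation at 37 °C for a set time with active cytochrome P450 enzyme and a fluorescent probe substrate.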

[17] = target: T1, Cytochrome P450 3A4; assay: Inhibition of CYP3A4 (unknown origin) using dibenzylfluorescein as substrate; format: ADME; method in brief: as §2
[18] = target: T1, Cytochrome P450 3A4; assay: Inhibition of CYP3A4 (unknown origin) using 7-benzyloxy-4-trifluoromethylcoumarin as substrate; format: ADME; method in brief: as §2
[19] = target: Cytochrome P450 2D6 (Homo sapiens, UniProt P10635); assay: Inhibition of CYP2D6 (unknown origin) using 3-(2-(N, N-Diethyl-N-methylamino)ethyl)-7-Methoxy-4-Methylcoumarin as substrate; format: ADME; conditions: read-out: INH; method in brief: as §2
[20] = target: Cytochrome P450 2C19 (Homo sapiens, UniProt P33261); assay: Inhibition of CYP2C19 (unknown origin) using CEC as substrate; format: ADME; method in brief: as §2
[21] = Clearance in mouse liver microsomes after 1 hr; format: ADME, Microsome; conditions: read-out: CLH
Method in brief: (§3)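 Substrate depletion with mouse or human liver microsomes, 1 h at 37 °C. Clearance (μL/min/mg) and half-life derived.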

[22] = Clearance in human liver microsomes after 1 hr; format: ADME, Microsome; conditions: read-out: CLH; method in brief: as §3
[23] = Half life in mouse liver microsomes; format: ADME, Microsome; method in brief: as §3
[24] = Half life in human liver microsomes; format: ADME, Microsome; method in brief: as §3
[25] = Solubility of the compound in deionized water; format: physicochemical
[26] = system: Zaire ebolavirus; assay: Antiviral activity against Ebolavirus Mayinga infected in Balb/c mouse assessed as protection against viral infection by measuring host survival at 10 mg/kg, ip administered 2 hrs prior to viral infection daily for 6 days and measured for 14 days relative to control; format: functional, 1976
[27] = system: Zaire ebolavirus; assay: Antiviral activity against VSV pseudotyped Ebolavirus Mayinga expressing GFP infected in human HeLa cells assessed as inhibition of viral infection at 2 uM pre-incubated for 2 hrs followed by viral infection and measured after 8 hrs by cell mask deep red staining based assay; format: functional, organism-based; conditions: 1976
Method in brief: (§4)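 HeLa cells pretreated 2 h with compound, then infected with rVSV-EBOV-GP-GFP (8 h) or VSV-GFP (6 h), and stained with Cell Mask Deep Red. Relative inhibition = 1 minus (% GFP-expressing cells normalised to mock). Mean ± SD of three replicates, representative of three independent experiments.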

[28] = system: Vesicular stomatitis virus; assay: Antiviral activity against VSV expressing GFP infected in human HeLa cells assessed as inhibition of viral infection at 2 uM pre-incubated for 2 hrs followed by viral infection and measured after 6 hrs by cell mask deep red staining based assay; format: functional, organism-based; method in brief: as §4
[29] = system: Zaire ebolavirus; assay: Antiviral activity against VSV pseudotyped Ebolavirus Mayinga expressing GFP infected in human HeLa cells assessed as inhibition of viral infection up to 50 uM pre-incubated for 2 hrs followed by viral infection and measured after 8 hrs by high content imaging analysis; format: functional, organism-based; conditions: 1976; method in brief: as §4
[30] = system: Vesicular stomatitis virus; assay: Antiviral activity against VSV expressing GFP infected in human HeLa cells assessed as inhibition of viral infection at 50 uM pre-incubated for 2 hrs followed by viral infection and measured after 6 hrs by cell mask deep red staining based assay; format: functional, organism-based; method in brief: as §4
[31] = system: Vesicular stomatitis virus; assay: Antiviral activity against VSV expressing GFP infected in human HeLa cells assessed as inhibition of viral infection at 0.1 uM pre-incubated for 2 hrs followed by viral infection and measured after 6 hrs by cell mask deep red staining based assay; format: functional, organism-based; method in brief: as §4

T1 sequence (P08684 whole entry): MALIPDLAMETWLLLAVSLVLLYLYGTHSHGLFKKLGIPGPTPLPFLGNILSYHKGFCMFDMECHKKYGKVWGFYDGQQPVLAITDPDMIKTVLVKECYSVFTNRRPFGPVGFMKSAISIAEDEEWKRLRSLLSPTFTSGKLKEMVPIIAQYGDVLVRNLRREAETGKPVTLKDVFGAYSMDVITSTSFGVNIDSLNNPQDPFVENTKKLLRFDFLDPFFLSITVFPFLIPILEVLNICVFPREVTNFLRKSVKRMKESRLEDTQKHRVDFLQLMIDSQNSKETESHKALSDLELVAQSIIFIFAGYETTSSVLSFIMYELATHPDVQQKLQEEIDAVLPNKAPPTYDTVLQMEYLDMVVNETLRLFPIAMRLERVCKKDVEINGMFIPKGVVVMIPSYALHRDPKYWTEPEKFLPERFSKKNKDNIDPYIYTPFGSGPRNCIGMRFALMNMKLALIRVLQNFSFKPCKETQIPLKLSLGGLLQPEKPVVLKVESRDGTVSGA
Cytochrome P450 2C19, sequence (P33261 whole entry): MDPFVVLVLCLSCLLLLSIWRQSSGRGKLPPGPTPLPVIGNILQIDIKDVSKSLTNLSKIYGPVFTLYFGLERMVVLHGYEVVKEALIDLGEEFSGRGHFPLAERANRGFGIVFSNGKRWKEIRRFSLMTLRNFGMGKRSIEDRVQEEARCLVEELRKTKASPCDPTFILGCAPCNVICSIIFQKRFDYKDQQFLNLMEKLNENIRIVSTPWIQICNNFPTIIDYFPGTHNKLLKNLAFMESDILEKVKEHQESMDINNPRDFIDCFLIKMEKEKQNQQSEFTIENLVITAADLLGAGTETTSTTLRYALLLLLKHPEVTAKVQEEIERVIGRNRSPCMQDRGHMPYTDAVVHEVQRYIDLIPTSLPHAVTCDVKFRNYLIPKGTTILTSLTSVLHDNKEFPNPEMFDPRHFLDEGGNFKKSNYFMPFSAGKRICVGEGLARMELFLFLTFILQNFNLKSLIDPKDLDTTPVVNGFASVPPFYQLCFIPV
Cytochrome P450 2D6, sequence (P10635 whole entry): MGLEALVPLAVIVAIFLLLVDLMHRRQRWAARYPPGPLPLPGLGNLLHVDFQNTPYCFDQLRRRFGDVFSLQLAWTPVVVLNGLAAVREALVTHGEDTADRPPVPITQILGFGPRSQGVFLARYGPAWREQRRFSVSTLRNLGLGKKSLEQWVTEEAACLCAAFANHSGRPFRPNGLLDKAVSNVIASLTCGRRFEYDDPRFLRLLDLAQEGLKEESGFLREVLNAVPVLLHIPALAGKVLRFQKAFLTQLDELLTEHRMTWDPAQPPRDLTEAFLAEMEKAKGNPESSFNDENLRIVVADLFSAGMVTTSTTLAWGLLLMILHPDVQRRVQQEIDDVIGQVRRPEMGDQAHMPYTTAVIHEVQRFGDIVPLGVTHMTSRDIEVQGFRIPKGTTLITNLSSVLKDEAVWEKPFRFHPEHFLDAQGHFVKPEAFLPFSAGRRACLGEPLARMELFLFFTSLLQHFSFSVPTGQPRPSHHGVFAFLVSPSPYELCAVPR

For `Clc1ccc2c(NCCCCNc3ccnc4cccnc34)ccnc2c1`, the EC90 [1] was 13 µM, the EC50 [1] was 2.87 µM and the CC50 at 2 h [2] was > 25 µM. The selectivity ratio [3] was > 8.7.

With `Nc1ncnc2c(C[C@@H]3N[C@H](CO)[C@@H](O)[C@H]3O)c[nH]c12` the EC50 [4] was 3.4 to 11.8 µM and the Activity [5] was 100%.

In the case of `COc1cc2nc(N3CCN(C(=O)c4ccco4)CC3)nc(N)c2cc1OC` [PRAZOSIN], the Papp A→B [6] is reported as 276 to 300 nm/s and the Papp B→A [7] is reported as 486 to 589 nm/s.

In the case of `CC(C)COCC(CN(Cc1ccccc1)c1ccccc1)N1CCCC1` (configuration not stated) [BEPRIDIL], the Activity [8] is reported as 100%.

For `CO/C1=C\C(C)=C\[C@@H](C)[C@@H](O)[C@@H](C)C/C(C)=C/C=C/[C@H](OC)[C@@H]([C@@H](C)[C@@H](O)[C@H](C)[C@@]2(O)C[C@@H](O)[C@H](C)[C@@H](C(C)C)O2)OC1=O`, the Activity [9] was “Active”, the Activity [10] was “inactive” and the inhibition [11] was “Active”.

In the case of `CCN(CC)CCNc1ccnc2c(NCCN(CC)CC)ccnc12`, the EC90 [1] is reported as 62.6 µM, the EC50 [1] is reported as 14.1 µM and the CC50 at 2 h [2] is reported as > 25 µM. For the same compound, the selectivity ratio [3] was > 1.8.

In the case of `NCCCNc1ccnc2c1ccc1c2ccc2c(NCCCN)ccnc21`, the EC90 [1] is reported as 20.5 µM, the EC50 [1] is reported as 10 µM and the CC50 at 2 h [2] is reported as > 10 µM. For the same compound, the selectivity ratio [3] was > 1.

Compound `NC(=O)c1nc(F)cnc1O` has an EC50 [4] of 67 µM and an Activity [12] of 100%.

With `CCN(CC)CCCNc1ccnc2c1ccc1c2ccc2c(NCCN3CCOCC3)ccnc21` the EC90 [1] was 4.85 µM, the EC50 [1] was 0.79 µM and the CC50 at 2 h [2] was > 10 µM. The selectivity ratio [3] was > 12.6.

With `CN[C@H]1CC[C@@H](c2ccc(Cl)c(Cl)c2)c2ccccc21` [SERTRALINE] the Activity [13] was 70%.

With `OC(CNc1ccnc2c1ccc1c2ccc2c(NCCN3CCOCC3)ccnc21)CN1CCOCC1` (configuration not stated) the EC90 [1] was 3.5 µM, the EC50 [1] was 0.6 µM and the CC50 at 2 h [2] was > 10 µM. For the same compound, the selectivity ratio [3] was > 16.7.

With `c1cc(NCCCCN2CCOCC2)c2nccc(NCCCCN3CCOCC3)c2n1` the EC90 [1] was 9.9 µM, the EC50 [1] was 2.24 µM and the CC50 at 2 h [2] was > 25 µM. The selectivity ratio [3] was > 11.2.

With `CCN(CC)CCCC(C)Nc1ccnc2c(NC(C)CCCN(CC)CC)ccnc12` (configuration not stated) the EC90 [1] was 4.73 µM, the EC50 [1] was 0.78 µM and the CC50 at 2 h [2] was > 10 µM. For the same compound, the selectivity ratio [3] was > 13, the remaining at 1 h [14] was > 85% and the solubility kinetic [15] was > 0.05 mg/mL. For the same compound, the INH [16] was > 10 µM, the INH [17] was > 10 µM and the INH [18] was > 10 µM. For the same compound, the IC50 [19] was 8 µM, the INH [20] was 3.6 µM and the microsomal CLint [21] was 32.9 µL/min/mg. The microsomal CLint [22] was < 23 µL/min/mg, the half-life [23] was 42 min and the half-life [24] was > 60 min. For the same compound, the solubility [25] was ≥ 25 mg/mL, the Activity [26] was 40% and the Activity [27] was “Active”. The Activity [28] was “inactive”, the Activity [29] was “Active” and the Activity [30] was “Active”. The Activity [31] was “inactive”.
